Measured values from paper PMC2266618 (The Journal of General Physiology, 2005).

What was measured:
homomeric ASIC1a = molecular target: T1, homomeric ASIC1a (Rattus norvegicus, UniProt P55926); assay: Direct opening of ASIC1a channels by PcTx1; format: cell-based; conditions: 100 μM amiloride
T1 sequence (P55926 1-526): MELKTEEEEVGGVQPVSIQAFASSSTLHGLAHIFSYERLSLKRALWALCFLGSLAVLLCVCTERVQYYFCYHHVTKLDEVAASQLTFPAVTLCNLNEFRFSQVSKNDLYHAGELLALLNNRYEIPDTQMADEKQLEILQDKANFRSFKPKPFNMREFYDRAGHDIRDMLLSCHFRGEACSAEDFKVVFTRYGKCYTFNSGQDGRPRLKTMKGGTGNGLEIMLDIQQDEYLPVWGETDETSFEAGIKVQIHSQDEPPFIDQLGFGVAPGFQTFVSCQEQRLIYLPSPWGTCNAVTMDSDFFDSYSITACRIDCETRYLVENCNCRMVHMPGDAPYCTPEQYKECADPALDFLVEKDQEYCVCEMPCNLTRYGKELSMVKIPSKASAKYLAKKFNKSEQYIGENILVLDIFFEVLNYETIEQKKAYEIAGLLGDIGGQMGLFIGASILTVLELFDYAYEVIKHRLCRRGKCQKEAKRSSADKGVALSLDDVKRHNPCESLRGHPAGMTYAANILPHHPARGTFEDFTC
In short: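 Rat ASIC1a cRNA (0.01 ng) injected into stage V-VI Xenopus oocytes, kept 2-4 d in OR-2 (pH 7.3); whole-cell currents at -70 mV. The conditioning solution was switched from 1.8 to 0.1 mM Ca2+ (with 0.1 mM flufenamic acid) at pH 7.35, together with 100 nM test peptide toxin in 0.05% BSA. The transient inward current was tested with 100 µM amiloride.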

ASIC1a = conditions: ref Diochot et al., 2004; cited from earlier work
ASIC3 = conditions: ref Diochot et al., 2004, cited from earlier work

| Molecule | block of PcTx1-elicited currents by amiloride (homomeric ASIC1a; 100 nM PcTx1 coapplied with pH 7.1, n = 3) | block of PcTx1-elicited currents by amiloride (homomeric ASIC1a; 100 nM PcTx1 with 0.1 mM Ca2+ at pH 7.35, n = 4) | inhibition of ASIC1a (ASIC1a) | inhibition of ASIC3 (ASIC3; inhibition during steady state (at pH 7.4)) | affinity of the interaction with ASIC3 (ASIC3) |
| --- | --- | --- | --- | --- | --- |
| N=C(N)NC(=O)c1nc(Cl)c(N)nc1N [amiloride] | could be blocked | could be blocked |  |  |  |
| APETx2 |  |  | does not inhibit | inhibits | nanomolar affinity |
